# Screening data (PubChem)
# Hits are enriched below; roughly 3.6% of the tested compounds scored in any of these assays.
# SR-BI HDL uptake: blocks mouse SR-BI lipid uptake from DiI-HDL; Q61009; inhibition, % at 12.5 µM; ldlA[mSR-BI] CHO cells, DiI-HDL uptake fluorescence, 3 h; 320,000 tested, 0.96% active;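 active = mean replicate inhibition of at least 70% and a set share of replicates each scoring 70 or more; inconclusive = meets just one of the two criteria; inactive = fails both criteria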;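 note: 0% = median of neutral control wells and 100% = median of positive control wells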
# Target sequence (Q61009 whole entry, looked up): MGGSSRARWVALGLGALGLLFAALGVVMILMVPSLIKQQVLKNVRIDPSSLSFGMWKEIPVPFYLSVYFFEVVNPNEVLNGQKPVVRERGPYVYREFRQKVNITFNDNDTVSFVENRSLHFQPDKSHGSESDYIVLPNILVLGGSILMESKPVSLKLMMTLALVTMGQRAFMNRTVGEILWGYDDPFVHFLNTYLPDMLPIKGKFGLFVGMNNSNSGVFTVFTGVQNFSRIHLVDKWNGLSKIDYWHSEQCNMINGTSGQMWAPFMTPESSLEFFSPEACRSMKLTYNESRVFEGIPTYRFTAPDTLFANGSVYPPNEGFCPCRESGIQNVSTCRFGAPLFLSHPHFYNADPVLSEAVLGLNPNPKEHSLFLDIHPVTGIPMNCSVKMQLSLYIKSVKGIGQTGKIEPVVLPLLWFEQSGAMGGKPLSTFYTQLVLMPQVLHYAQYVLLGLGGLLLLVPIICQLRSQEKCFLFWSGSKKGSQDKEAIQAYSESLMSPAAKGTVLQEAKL
# SR-BI uptake up: SR-BI HDL lipid transfer activation; CHO ldlA[mSR-BI] cells, DiI-HDL uptake fluorescence, 3 h; 100 = double the neutral-control signal; activation, % at 12.5 µM; 320,000 tested, 0.096% active; AID 504775;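 active = mean replicate activation of at least 60% and every replicate at or above 60%; inconclusive = mean or all-replicate condition met, but not both; inactive = mean below 60% and not all replicates reaching 60%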;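 note: 0% = median plate neutral-control signal and 100% = twice that signal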
#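 Test system: SR-BI-overexpressing, LDLR-lacking CHO cells; Also added: labelled HDL, 10 µg/mL; Measured by: bottom-read cell fluorescence after medium removal, ex 550/em 595 nm; Timing: 3 h uptake period with compound, 37 °C; Buffer or medium: F12, 0.5% BSA, 25 mM HEPES; Doses: single compound concentration, delivered by pin transfer.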
# Wnt bcat act: activators of Wnt/beta-catenin signaling; Wnt/beta-catenin reporter cell assay, activator, plate reader; activation, % at 9.35 µM; AID 743398; 300,000 tested, 1.2% active; in the data active = activation above about 30%, passing the limit was not always enough; inconclusive = no clear call, values can overlap the other calls;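 note: 0% = neutral control wells and 100% = positive control wells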
# HSF1 activator: increases HSF-1 driven luciferase reporter signal; AID 504408; NIH3T3-HGL HSF-1 luciferase reporter, MG132, 8 h; 100% = twice DMSO control signal; 300,000 tested, 1.7% active; activation, % at 9 µM;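 active = mean replicate activation of at least 50% with a set share of replicates each reaching 50%; inconclusive = only one of those two conditions met; inactive = mean below 50% and too few replicates reaching it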;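 note: 0% = median of the neutral control wells and 100% = twice that signal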
# MITF TRPM1 HTS: increases MITF-driven TRPM1 promoter luciferase signal; activation, % at 12.5 µM; SK-MEL-5 TRPM1-promoter luciferase, 24 h; % of positive control, neutral wells = 0; 300,000 tested, 0.75% active;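 active = mean activation of at least 80% with every replicate also reaching 80%; inconclusive = mean reaches 80% but some replicate falls short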;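 note: 0% = neutral control wells and 100% = parthenolide positive control wells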
# * hit, by the source's call; ? = inconclusive; . = no result shown.
SMILES,SR-BI HDL uptake,SR-BI uptake up,Wnt bcat act,HSF1 activator,MITF TRPM1 HTS
CCCc1[nH]nc2c1C(c1cc(OC)ccc1F)C(C#N)=C(N)O2 (stereo not given),-10.8,10.8,-3.0,74.1*,-3.3
CCOCCCNC(=O)C(c1ccc(Cl)cc1)N1CCC2(CC1)OCCO2 (stereo not given),-24.3,24.3,60.5*,-5.4,3.6
[O-][n+]1c(/C=C/c2ccccc2)ccc2ccccc21,6.0,-6.0,36.9*,40.5,20.7
COC(=O)c1ccc(NC(=O)Cn2nc(-c3ccncc3)nc2SCC(=O)Nc2nccs2)cc1,18.2,-18.2,.,-32.0,.
Cc1ccc(N=C2NC(=O)/C(=C/c3cccn3C)S2)cc1C,.,.,25.8,54.1*,.
CCCn1cnc2cc(NC(=O)c3ccco3)ccc21,16.4,-16.4,28.4,32.2,14.5
Cc1ccc(S(=O)(=O)N2CC3(O)CN(C(=O)OC(C)C)N(C(=O)OC(C)C)CC3(OC(=O)Nc3cccs3)C2)cc1 (stereo not given),.,.,-3.2,.,.
CC1c2ccsc2CCN1C(=O)NC(=O)c1ccc(Cl)cc1 (stereo not given),-1.8,1.8,0.2,71.5*,.
Cc1ccc(CN2C(=O)CCC2(C)c2nnnn2-c2ccc3c(c2)OCCO3)cc1 (stereo not given),.,.,-6.3,.,.
O=C(CNC(=O)N1CC(=O)Nc2ccccc21)Nc1ccc(Cl)cc1Cl,.,.,-0.2,.,.
CCOC(=O)CSc1nc2cc(C)ccc2cc1C#N,22.5,-22.5,49.3*,49.3,39.8
CC(C)C(=O)N1CCN(c2ccccc2NC(=O)c2ccc([N+](=O)[O-])o2)CC1,3.1,-3.1,6.8,79.8*,-41.2
CCOCCCNC(=S)N(Cc1ccco1)Cc1cc2cc3c(cc2[nH]c1=O)OCCO3,11.7,-11.7,-1.0,37.9,-13.1
O=C(NCCc1ccccn1)c1ccc(OC2CCN(CCc3ccccc3)CC2)cc1,-23.5,23.5,?,-7.2,80.5*
Cc1ccccc1-c1nnc(SCC#N)o1,-17.8,17.8,-1.3,-11.9,-6.0
Cc1ccc(NC(=O)c2sc(N)nc2-c2ccc([N+](=O)[O-])cc2)c(C)c1,1.3,-1.3,-9.9,63.5*,15.4
N#CC(C(=O)Nc1cccc(Cl)c1)=C1Nc2ccccc2N1,72.6*,-72.6,-4.4,13.2,9.4
CC1Sc2ccc(C(=O)OCc3ccccc3Cl)cc2NC1=O (stereo not given),33.8,-33.8,?,12.6,186.1*
O=C(Nc1ccc(C(=O)N2CCOCC2)cc1)c1cnn2c(C(F)F)cc(-c3ccccc3)nc12,62.1,-62.1,-0.2,54.0*,-2.6
O=C(CN(Cc1ccccc1)C(=O)CCl)c1cccc(Br)c1,-33.5,33.5,6.9,.,-16.4
CC(C)=CC(=O)OCc1csc(CC(=O)Nc2ccccc2C)n1,-5.1,5.1,-0.5,1.4,-9.7
CCN(CC)c1ccc(NC(=O)c2ccc(Br)o2)cc1,27.8,-27.8,69.8*,50.0,96.7*
CC(=O)C1=C(C)N(Cc2ccc(F)cc2)C(=S)NC1c1ccccc1 (stereo not given),.,.,-4.9,.,.
COCCN(C(=O)Cc1cccs1)c1nnc(-c2cccnc2)s1,-8.9,8.9,3.4,4.5,7.7
Cc1cccc(NC(=O)/C=C/c2ccc(Cl)cc2)n1,31.4,-31.4,.,67.3*,90.1*
SMILES,SR-BI HDL uptake,SR-BI uptake up,Wnt bcat act,HSF1 activator,MITF TRPM1 HTS
COc1cc(C2C(C(=O)c3cc4ccccc4o3)=C(O)C(=O)N2c2cc(C)on2)cc(OC)c1OC (stereo not given),-21.7,21.7,-1.3,57.1*,-8.3
COC(CNC(=O)C1CC(=O)N(CCc2ccccc2)C1)OC (stereo not given),-32.6,32.6,.,-44.5,-6.9
COc1ccc(NC(=O)c2nc(S(=O)(=O)Cc3cccc(C)c3)ncc2Cl)c(OC)c1,-6.6,6.6,0.1,204.4*,-38.9
Cc1cc(C)cc(NC(=O)CN(C)S(=O)(=O)c2cnc[nH]2)c1,-6.4,6.4,.,80.0*,-5.9
Cc1csc(NC(=O)/C=C/c2ccco2)n1,-2.7,2.7,.,57.1*,50.3
C[C@@H]1CN([C@H](C)CO)S(=O)(=O)c2ccc(-c3ccc(C#N)cc3)cc2O[C@H]1CN(C)C(=O)Nc1cc(F)ccc1F,.,.,-7.2,.,.
COc1ccc(NC(=O)CSc2ccccn2)c([N+](=O)[O-])c1,.,.,38.9*,33.2,.
CCOC(=O)Nc1ccc2c(c1)C(=NNC(=S)NC)c1ccccc1-2,.,.,7.0,.,.
Cc1ccc(-c2sc(C(=O)NN)c(C)c2C#N)cc1,91.6*,-91.6,-3.4,17.5,.
Cc1ccc(C(=O)N/N=C/c2ccc3c(c2)OCO3)o1,-18.4,18.4,?,11.6,48.6
COc1cccc(CN(C)C(=O)[C@H]2O[C@@H](n3cnc4c(=O)[nH]c(N)nc43)[C@H](O)[C@@H]2O)c1,.,.,-2.6,.,.
O=C(CSc1nnc(Cn2cnc3ccccc32)o1)Nc1cccc2ccccc12,-333.3,?,-2.2,51.4*,.
CC1(C(=O)NCc2ccc3c(c2)OCO3)CCN1C(=O)CC1CCCC1 (stereo not given),.,.,1.4,.,.
CCOC(=O)c1cc(NC(=O)N(CC)C2CCCCC2)c(C)nc1C,76.5*,-76.5,-2.9,6.8,-1.9
COc1cccc(-c2oc3c(c2-c2ccc(OC)nc2)C(O)CCC3)c1 (stereo not given),.,.,-3.9,.,.
O=C(COc1ccc2ccc(=O)oc2c1)N1CCN(C(=O)C2COc3ccccc3O2)CC1 (stereo not given),40.8,-40.8,-2.3,3.7,8.3
Cn1ccnc1SCC(=O)c1ccc2ccccc2c1,2.0,-2.0,50.4*,212.6*,88.3*
Oc1ccc2ccccc2c1/C=N/Nc1ccccc1,-13.4,13.4,.,-3.0,6.5
CC(C)C[C@H]1COc2cc(NCCO)ccc2S(=O)(=O)N1,.,.,-5.1,.,.
Cc1nc2n(n1)C(c1ccccc1)C1=C(CC(c3ccco3)CC1=O)N2 (stereo not given),-25.6,25.6,3.2,-6.4,-1.6
Cc1ccc(NC(=O)c2nc(S(=O)(=O)Cc3ccccc3)ncc2Cl)cc1,-9.6,9.6,-9.6,-95.5,-94.7
CC1(C(=O)Nc2ccc(Cl)c(Cl)c2)CCN1Cc1ccccc1OC(F)F (stereo not given),.,.,-2.8,.,.
Clc1ccc(-n2nnc(-c3cccnc3Cl)n2)cn1,9.6,-9.6,40.9*,40.6,126.1*
CN1C(=O)SC(Nc2ccccc2)C1=O (stereo not given),-17.1,17.1,.,4.3,9.9
Nc1ccc(Nc2nc(-c3cc4ccccc4oc3=O)cs2)cc1,31.0,-31.1,2.9,38.7,11.6
SMILES,SR-BI HDL uptake,SR-BI uptake up,Wnt bcat act,HSF1 activator,MITF TRPM1 HTS
Cc1cccc(C(O)c2ncc(-c3ccc(F)cc3)[nH]2)c1C (stereo not given),.,.,-2.5,.,.
O=C(Nc1ccc2[nH]ccc2c1)c1cccs1,.,.,12.1,57.7*,106.0*
COc1ccc(C(=O)Nc2nc(CC(=O)NCCc3cccc(OC)c3)cs2)cc1,73.3*,-73.3,5.3,13.4,16.2
O=C(CCc1nnc(C2CCCCC2)o1)N1CCN(C2CCCCC2)CC1,-6.8,6.8,0.5,0.6,2.4
COc1cccc(NC=C2C(=O)OC(C)(C)OC2=O)c1,-26.0,26.0,3.1,32.2,.
COC(=O)[C@@H](Cc1c[nH]c2ccccc12)NCc1cccc(B(O)O)c1,.,.,-2.9,.,-5.8
COc1ccc(-c2ccc3c(n2)CCCN3S(=O)(=O)c2ccc(C#N)cc2)cc1,.,.,-1.8,.,.
COc1nccnc1NS(=O)(=O)c1ccc(NC(=S)NC(=O)/C=C/c2ccc(F)cc2)cc1,-10.4,10.4,-1.9,18.1,0.1
CC1(C(=O)NCc2cccc3ccccc23)CCN1C(=O)C1(c2ccccc2)CCCC1 (stereo not given),.,.,-1.6,.,.
